ChEMBL document CHEMBL3860103, “Antibacterial and Antibiofilm Activity of Cationic Small Molecules with Spatial Positioning of Hydrophobicity: An in Vitro and in Vivo Evaluation” (J Med Chem, 2016)
Activity calls are given as the source filed them. The calls are words filed in the database; no cut-off is given here.

How the values were obtained:
Escherichia coli [1] = experiment: Induction of membrane depolarization in Escherichia coli at 32 ug/ml after 0 to 20 mins by […] dye based assay; assay type: functional
Outline: (§1)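 Membrane-potential dye DiSC3(5) taken up by S. aureus or E. coli; depolarization followed as rise in dye fluorescence after adding compounds at 32 µg/mL.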

[2] = Toxicity in HEK293 cells assessed as induction of cell death at 64 ug/ml incubated for 24 hrs by calcein AM and propidium iodide dye based fluorescence microscopy; conditions: human, hek293, 24 h
Outline: (§2)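 HEK 293 cells seeded ~10^4 cells/well, treated with compounds for 24 h (16, 32 or 64 µg/mL); 0.1% Triton X positive, untreated negative control. Stained with calcein AM (2 µM) and PI (4.5 µM) 15 min at 37 °C, 5% CO2; imaged by fluorescence microscopy, 20X objective.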

Staphylococcus aureus [3] = experiment: Induction of biofilm disruption in Staphylococcus aureus assessed as reduction in log bacterial burden at 32 ug/ml after 24 hrs by confocal laser-scanning microscopy; assay type: functional
Outline: (§3)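 Established coverslip biofilms (S. aureus 24 h in nutrient medium + 1% glucose + 1% NaCl; E. coli 72 h in M9 + 0.5% glycerol + 0.02% casamino acid; 37 °C) washed, then exposed to 32 µg/mL for 24 h at 37 °C. Matrix dissolved with trypsin-EDTA, serially diluted, plated on nutrient agar; viability as log10 CFU/mL versus media-only control.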

Mus musculus [4] = experiment: Toxicity in topically dosed mouse assessed as induction of inflammation at 200 mg/kg by OECD425 guidelines based method; assay type: organism-based; conditions: in vivo, topical_or_ocular
Staphylococcus aureus [5] = experiment: Induction of membrane permeabilization in Staphylococcus aureus at 32 ug/ml after 0 to 20 mins by propidium iodide dye based assay; assay type: functional
Outline: (§4)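 Membrane permeabilization of S. aureus or E. coli followed as increase in propidium iodide fluorescence after adding compounds at 32 µg/mL.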

Staphylococcus aureus [6] = experiment: (§5) Antibacterial activity against Staphylococcus aureus infected in BALB/c mouse model of superficial skin infection and biofilm formation assessed as reduction in bacterial load in skin at 40 mg/kg applied topically once daily for 4 days and measured 18 hrs after last dose; assay type: functional
Outline: (§6)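 Female BALB/c mice (6–8 weeks, 18–22 g) made neutropenic with cyclophosphamide i.p. (150 mg/kg, then 100 mg/kg 3 days later), anesthetized, backs shaved, wounded and infected with MRSA ATCC 33591. After 24 h biofilm formation, 40 mg/kg applied topically to wound once daily for 4 days (n = 5/group; untreated control). Skin collected 18 h after last dose for CFU/g; portions formalin-fixed for SEM.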

Staphylococcus aureus [7] = experiment: Antibacterial activity against methicillin-resistant Staphylococcus aureus incubated for 24 hrs; assay type: functional
Outline: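 MRSA (ATCC 33591) from a 6 h culture (~10^9 CFU/mL), diluted to ~10^5 CFU/mL in medium. Compounds in water, 2-fold serial dilutions, combined with the bacteria at 1:3 by volume and incubated 24 h at 37 °C. OD600 read. MIC is the lowest concentration whose OD matches the media-only control. Triplicate wells; experiments repeated at least twice.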

Escherichia coli [8] = experiment: Antibacterial activity against Escherichia coli incubated for 24 hrs; assay type: functional
Outline: (§7)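 Broth microdilution: 6 h cultures diluted to ~10^5 CFU/mL in medium; compounds 2-fold serially diluted in water, mixed 1:3 with bacterial suspension. Incubated 24 h, 37 °C; OD600 read. MIC = concentration with OD similar to medium-only control. Triplicate wells, experiments repeated at least twice.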

Staphylococcus aureus [9] = experiment: Induction of membrane depolarization in Staphylococcus aureus at 32 ug/ml after 0 to 20 mins by […] dye based assay; assay type: functional; outline: as §1
Staphylococcus aureus [10] = experiment: Antibacterial activity against Staphylococcus aureus incubated for 24 hrs; assay type: functional; outline: as §7
Mus musculus [11] = experiment: Toxicity in topically dosed mouse assessed as induction of abnormal skin reaction at 200 mg/kg by OECD425 guidelines based method; assay type: organism-based; conditions: in vivo, topical_or_ocular
[12] = Induction of hemolysis in human RBC incubated for 1 hr; assay type: cell-based, Erythrocyte; conditions: red blood cells
Outline: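 Washed human RBCs from heparinized blood, 5 vol% in PBS, mixed 3:1 with serially diluted compounds; 1 h at 37 °C. Centrifuged; supernatant A540 read. Hemolysis % = (A−A0)/(Atotal−A0)×100, with water as 0% and 0.1 vol% Triton X-100 as full lysis.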

[13] = Toxicity in HEK293 cells assessed as induction of cell death at 32 ug/ml incubated for 24 hrs by calcein AM and propidium iodide dye based fluorescence microscopy; conditions: human, hek293, 24 h; outline: as §2
[14] = Selectivity index, ratio of HC50 for induction of hemolysis in human RBC to MIC for Staphylococcus aureus
[15] = Induction of membrane hydration changes in Laurdan dye containing DPPG:DPPE (88:12) liposomes assessed as reduction in general polarization at 25 to 100 ug/ml by luminescence spectrometry; assay type: physicochemical
Outline: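 Liposomes of 0.5 mM DPPG:DPPE (88:12) or 0.5 mM DPPC with Laurdan (lipid:dye 100:1), hydrated in PBS pH 7.4, 10 freeze–thaw cycles, sonicated 15 min at 70 °C. Compounds added in PBS (lipid:compound 7.4:1), tested at 25, 50, 100 µg/mL; emission at 440 and 490 nm (ex 350 nm), 37 °C. GP = (I440−I490)/(I440+I490).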

Staphylococcus aureus [16] = experiment: as §5, with “dose relative to un-treated control” for “dose”; assay type: functional; design: scale not given: the % may be the effect or the level left; outline: as §6
[17] = Toxicity in HEK293 cells assessed as cell density level at 16 ug/ml incubated for 24 hrs by calcein AM and propidium iodide dye based fluorescence microscopy; conditions: human, hek293, 24 h; outline: as §2
Staphylococcus aureus [18] = experiment: Induction of biofilm disruption in Staphylococcus aureus after 24 hrs by confocal laser-scanning microscopy; assay type: functional
Outline: (§8)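 Biofilms grown on glass coverslips from ~10^5 CFU/mL: S. aureus in nutrient medium + 1% glucose + 1% NaCl, 24 h; E. coli in M9 + 0.5% glycerol + 0.02% casamino acid, 72 h; stationary, 37 °C. After PBS wash, treated 24 h at 37 °C with 32 µg/mL in the same medium; media-only control. Stained with SYTO 9 (5 µM), imaged by confocal microscopy.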

Escherichia coli [19] = experiment: Induction of biofilm disruption in Escherichia coli assessed as reduction in log bacterial burden at 32 ug/ml after 72 hrs by confocal laser-scanning microscopy; assay type: functional; conditions: in the assay text read “after 24 hrs” for “after 72 hrs”; outline: as §3
[20] = Selectivity index, ratio of HC50 for induction of hemolysis in human RBC to MIC for Escherichia coli
Escherichia coli [21] = experiment: Induction of biofilm disruption in Escherichia coli assessed as mature biofilm thickness at 32 ug/ml after 24 hrs by SYTO 9 dye based confocal laser-scanning microscopy (reference value: 14 to 18 um); assay type: functional; outline: as §8
Staphylococcus aureus [22] = experiment: as §5, with “dose by FEI field emission scanning electron microscopy relative to un-treated control” for “dose”; assay type: functional, organism-based; outline: as §6
Escherichia coli [23] = experiment: Induction of membrane permeabilization in Escherichia coli at 32 ug/ml after 0 to 20 mins by propidium iodide dye based assay; assay type: functional; outline: as §4
[24] = Toxicity in topically dosed mouse by OECD425 guidelines based method; assay type: organism-based; conditions: in vivo, topical or ocular
Staphylococcus aureus [25] = experiment: Induction of biofilm disruption in Staphylococcus aureus assessed as mature biofilm thickness at 32 ug/ml after 24 hrs by SYTO 9 dye based confocal laser-scanning microscopy (reference value: 14 to 18 um); assay type: functional; outline: as §8

With `CCCCCCNC(=O)C[N+](C)(C)CCCCCCCCCCCC[N+](C)(C)CC(=O)NCCCCCC.[Br-].[Br-]` as the molecule, how does the Activity (Escherichia coli [1]) read?
The Activity was “Active”.

And the Activity [2]?
The Activity was “Non-Toxic”.

And the FC (Staphylococcus aureus [3])?
Its FC is 9.2.

What about the Activity (Mus musculus [4]) of the same molecule?
The Activity was “Non-Toxic”.

And the Activity (Staphylococcus aureus [5])?
Its Activity is “Active”.

And the Activity (Staphylococcus aureus [6])?
The Activity was 5.3 log10CFU/g.

What about the MIC (Staphylococcus aureus [7]) of the same molecule?
The MIC was 2 µg/mL.

And the MIC (Escherichia coli [8])?
The MIC was 2 µg/mL.

What about the Activity (Staphylococcus aureus [9]) of the same molecule?
The Activity was “Active”.

What about the MIC (Staphylococcus aureus [10]) of the same molecule?
The MIC was 1 µg/mL.

What about the Activity (Mus musculus [11]) of the same molecule?
The Activity was “Non-Toxic”.

And the HC50 at 1 h [12]?
The HC50 at 1 h was 805 µg/mL.

And the Activity [13]?
The Activity was “Non-Toxic”.

And the Selectivity Index [14]?
Its Selectivity Index is 805.

And the Activity [15]?
The Activity was “Active”.

And the Activity (Staphylococcus aureus [16])?
Its Activity is over 99.999%.

What about the Activity [17] of the same molecule?
Its Activity is “Non-Toxic”.

And the MBEC (Staphylococcus aureus [18])?
The MBEC was 31.2 to 62.5 µg/mL.

And the FC (Escherichia coli [19])?
Its FC is 7.1.

What about the Selectivity Index [20] of the same molecule?
Its Selectivity Index is 402.

What about the Activity (Escherichia coli [21]) of the same molecule?
The Activity was 2 - 3 um.

And the Activity (Staphylococcus aureus [22])?
Its Activity is “Active”.

And the Activity (Escherichia coli [23])?
The Activity was “Active”.

And the LD50 [24]?
Its LD50 is over 200 mg/kg.

What about the Activity (Staphylococcus aureus [25]) of the same molecule?
The Activity was 2 - 3 um.
